In ChEMBL document CHEMBL4270599, “Synthesis of a 3'-C-ethynyl-β-d-ribofuranose purine nucleoside library: Discovery of C7-deazapurine analogs as potent antiproliferative nucleosides” (Eur J Med Chem, 2018):

Assays:
CCRF-CEM = test: Cytotoxicity against human CCRF-CEM cells after 48 hrs by SRB assay; assay type: functional; details: for GI50: read-out: GI50; for CC50: read-out: LC50 (the source's name)
MOLT-4 [1] = test: Cytotoxicity against human MOLT4 cells after 48 hrs by SRB assay; assay type: functional; details: MOLT-4, 48 h; for GI50: read-out: GI50; for CC50: read-out: LC50 (the source's name); for TGI: read-out: TGI
SR [2] = test: Cytotoxicity against human SR cells after 48 hrs by SRB assay; assay type: functional; details: for GI50: read-out: GI50; for CC50: read-out: pLC50 (the source's name) (converted)
A549 = test: Cytotoxicity against human A549 cells after 48 hrs by SRB assay; assay type: functional; details: A549, 48 h; for GI50: read-out: GI50; for CC50: read-out: pLC50 (the source's name) (converted)
LOX IMVI [3] = test: Cytotoxicity against human LOXIMVI cells after 48 hrs by SRB assay; assay type: functional; details: for GI50: read-out: GI50; for CC50: read-out: LC50 (the source's name); for TGI: read-out: TGI
OVCAR-5 = test: Cytotoxicity against human OVCAR5 cells after 48 hrs by SRB assay; assay type: functional; details: OVCAR-5, 48 h; for GI50: read-out: GI50; for TGI: read-out: TGI
MDA-MB-231 [4] = test: Cytotoxicity against human MDA-MB-231 cells after 48 hrs by SRB assay; assay type: functional; details: MDA-MB-231, 48 h; for GI50: read-out: GI50; for CC50: read-out: LC50 (the source's name)
MDA-MB-468 = test: Cytotoxicity against human MDA-MB-468 cells after 48 hrs by SRB assay; assay type: functional; details: MDA-MB-468, 48 h; for GI50: read-out: GI50; for TGI: read-out: TGI; for CC50: read-out: pLC50 (the source's name) (converted)
MOLT-4 [5] = test: Growth inhibition of human MOLT4 cells assessed as cell growth at 10^-8 M incubated for 48 hrs by sulforhodamine B assay relative to control; assay type: functional; details: MOLT-4, 48 h, read-out: Activity
HOP-92 [6] = test: Growth inhibition of human HOP92 cells assessed as cell growth at 10^-8 M incubated for 48 hrs by sulforhodamine B assay relative to control; assay type: functional; details: HOP-92, 48 h, read-out: Activity
NCI-H23 = test: Growth inhibition of human NCI-H23 cells assessed as cell growth at 10^-8 M incubated for 48 hrs by sulforhodamine B assay relative to control; assay type: functional; details: NCI-H23, 48 h, read-out: Activity
SF-268 = test: Growth inhibition of human SF268 cells assessed as cell growth at 10^-8 M incubated for 48 hrs by sulforhodamine B assay relative to control; assay type: functional; details: SF-268, 48 h, read-out: Activity
LOX IMVI [7] = test: Growth inhibition of human LOXIMVI cells assessed as cell growth at 10^-8 M incubated for 48 hrs by sulforhodamine B assay relative to control; assay type: functional; details: read-out: Activity
NCI/ADR-RES = test: Growth inhibition of human NCI/ADR-RES cells assessed as cell growth at 10^-8 M incubated for 48 hrs by sulforhodamine B assay relative to control; assay type: functional; details: read-out: Activity
Hs-578T = test: Growth inhibition of human Hs 578T cells assessed as cell growth at 10^-8 M incubated for 48 hrs by sulforhodamine B assay relative to control; assay type: functional; details: read-out: Activity
MOLT-4 [8] = test: Growth inhibition of human MOLT4 cells assessed as cell growth at 10^-7 M incubated for 48 hrs by sulforhodamine B assay relative to control; assay type: functional; details: MOLT-4, 48 h, read-out: Activity
HOP-92 [9] = test: Growth inhibition of human HOP92 cells assessed as cell growth at 10^-7 M incubated for 48 hrs by sulforhodamine B assay relative to control; assay type: functional; details: HOP-92, 48 h, read-out: Activity
SN12C = test: Growth inhibition of human SN12C cells assessed as cell growth at 10^-7 M incubated for 48 hrs by sulforhodamine B assay relative to control; assay type: functional; details: read-out: Activity
TK-10 = test: Growth inhibition of human TK10 cells assessed as cell growth at 10^-7 M incubated for 48 hrs by sulforhodamine B assay relative to control; assay type: functional; details: TK-10, 48 h, read-out: Activity
SR [10] = test: Growth inhibition of human SR cells assessed as cell growth at 10^-6 M incubated for 48 hrs by sulforhodamine B assay relative to control; assay type: functional; details: read-out: Activity
NCI-H322M = test: Growth inhibition of human NCI-H322M cells assessed as cell growth at 10^-6 M incubated for 48 hrs by sulforhodamine B assay relative to control; assay type: functional; details: read-out: Activity
HCT-15 [11] = test: Growth inhibition of human HCT15 cells assessed as cell growth at 10^-6 M incubated for 48 hrs by sulforhodamine B assay relative to control; assay type: functional; details: HCT-15, 48 h, read-out: Activity
HCT-15 [12] = test: Growth inhibition of human HCT15 cells assessed as cell growth at 10^-5 M incubated for 48 hrs by sulforhodamine B assay relative to control; assay type: functional; details: HCT-15, 48 h, read-out: Activity
HCT-116 = test: Growth inhibition of human HCT116 cells assessed as cell growth at 10^-4 M incubated for 48 hrs by sulforhodamine B assay relative to control; assay type: functional; details: HCT-116, 48 h, read-out: Activity
ACHN = test: Growth inhibition of human ACHN cells assessed as cell growth at 10^-4 M incubated for 48 hrs by sulforhodamine B assay relative to control; assay type: functional; details: read-out: Activity
HUVEC = test: Antiproliferative activity against HUVEC cells after 4 days by Coulter counter method; assay type: cell-based; details: Homo sapiens, 96 h
Outline: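 Primary HUVEC, primary HMVEC-d and the HMEC-1 line seeded at 20,000 cells/well in gelatin-coated plates in EC growth medium (EGM2). After overnight incubation, 5-fold compound dilutions added. Cells proliferated four days with compound, then trypsinized and counted by Coulter counter to derive IC₅₀.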

HT-29 = test: Growth inhibition of human HT-29 cells assessed as cell growth at 10^-6 M incubated for 48 hrs by sulforhodamine B assay relative to control; assay type: functional; details: HT-29, 48 h, read-out: Activity
Malme-3M = test: Growth inhibition of human MALME-3M cells assessed as cell growth at 10^-6 M incubated for 48 hrs by sulforhodamine B assay relative to control; assay type: functional; details: read-out: Activity
SNB-19 = test: Growth inhibition of human SNB19 cells assessed as cell growth at 10^-5 M incubated for 48 hrs by sulforhodamine B assay relative to control; assay type: functional; details: SNB-19, 48 h, read-out: Activity
IGROV-1 = test: Growth inhibition of human IGROV1 cells assessed as cell growth at 10^-4 M incubated for 48 hrs by sulforhodamine B assay relative to control; assay type: functional; details: IGROV-1, 48 h, read-out: Activity
MDA-MB-231 [13] = test: Growth inhibition of human MDA-MB-231 cells assessed as cell growth at 10^-4 M incubated for 48 hrs by sulforhodamine B assay relative to control; assay type: functional; details: MDA-MB-231, 48 h, read-out: Activity

C#C[C@@]1(O)[C@@H](CO)O[C@@H](n2cc(Cl)c3c(N)ncnc32)[C@@H]1O
GI50 (CCRF-CEM): 239 to 257 nM | CC50 (CCRF-CEM): > 100000 nM | TGI (CCRF-CEM; read-out: TGI): > 100000 nM | TGI (CCRF-CEM; read-out: pTGI): > 100000 nM | GI50 (MOLT-4 [1]): 161 to 181 nM | CC50 (MOLT-4 [1]): > 100000 nM | TGI (MOLT-4 [1]): 6970 to 100000 nM | GI50 (SR [2]): 61.1 to 87.3 nM | TGI (SR [2]; read-out: TGI): > 100000 nM | CC50 (SR [2]): > 100000 nM | TGI (SR [2]; read-out: pTGI): > 100000 nM | GI50 (A549): 138 to 237 nM | CC50 (A549): > 100000 nM | GI50 (LOX IMVI [3]): 36 to 81.4 nM | CC50 (LOX IMVI [3]): 756 to 871 nM | TGI (LOX IMVI [3]): 226 to 284 nM | GI50 (OVCAR-5): 280 to 644 nM | CC50 (OVCAR-5; read-out: LC50 (the source's name)): > 100000 nM | TGI (OVCAR-5): 70800 to 100000 nM | GI50 (MDA-MB-231 [4]): 148 to 193 nM | CC50 (MDA-MB-231 [4]): > 100000 nM | TGI (MDA-MB-231 [4]; read-out: TGI): 893 to 1010 nM | GI50 (MDA-MB-468): 180 to 243 nM | TGI (MDA-MB-468): 451 to 751 nM | CC50 (MDA-MB-468): 2090 nM | growth at 0.01 µM (MOLT-4 [5]): 81 to 83% | growth at 0.01 µM (HOP-92 [6]): 90 to 97% | growth at 0.01 µM (NCI-H23): 88 to 89% | growth at 0.01 µM (SF-268): 82 to 88% | growth at 0.01 µM (LOX IMVI [7]): 70 to 84% | growth at 0.01 µM (NCI/ADR-RES): 77 to 82% | growth at 0.01 µM (Hs-578T): 95 to 96% | growth at 0.1 µM (MOLT-4 [8]): 62 to 67% | growth at 0.1 µM (HOP-92 [9]): 90% | growth at 0.1 µM (SN12C): 53 to 72% | growth at 0.1 µM (TK-10): 100 to 101% | growth at 1 µM (SR [10]): 5 to 6% | growth at 1 µM (NCI-H322M): 13 to 23% | growth at 1 µM (HCT-15 [11]): 1% | growth at 10 µM (HCT-15 [12]): 1% | growth at 100 µM (HCT-116): 3 to 4% | growth at 100 µM (ACHN): 7% | IC50 (HUVEC): 4.9 nM

C#C[C@@]1(O)[C@@H](CO)O[C@@H](n2cc(Br)c3c(N)ncnc32)[C@@H]1O
GI50 (CCRF-CEM): 140 to 285 nM | CC50 (CCRF-CEM): > 100000 nM | TGI (CCRF-CEM; read-out: TGI): > 100000 nM | TGI (CCRF-CEM; read-out: pTGI): > 100000 nM | GI50 (MOLT-4 [1]): 70.8 to 178 nM | CC50 (MOLT-4 [1]): > 100000 nM | TGI (MOLT-4 [1]): 778 to 100000 nM | GI50 (SR [2]): 43.8 to 84.5 nM | TGI (SR [2]; read-out: TGI): > 100000 nM | CC50 (SR [2]): > 100000 nM | TGI (SR [2]; read-out: pTGI): > 100000 nM | GI50 (A549): 90 to 283 nM | CC50 (A549): > 100000 nM | GI50 (LOX IMVI [3]): 29 to 105 nM | CC50 (LOX IMVI [3]): 720 to 2130 nM | TGI (LOX IMVI [3]): 176 to 351 nM | GI50 (OVCAR-5): 257 to 1370 nM | TGI (OVCAR-5): 56700 to 100000 nM | CC50 (OVCAR-5; read-out: pLC50 (the source's name) (converted)): > 100000 nM | GI50 (MDA-MB-231 [4]): 56 to 215 nM | CC50 (MDA-MB-231 [4]): > 100000 nM | TGI (MDA-MB-231 [4]; read-out: TGI): > 100000 nM | TGI (MDA-MB-231 [4]; read-out: pTGI (converted)): > 100000 nM | GI50 (MDA-MB-468): 115 to 219 nM | TGI (MDA-MB-468): 352 to 637 nM | CC50 (MDA-MB-468): 1910 nM | growth at 0.01 µM (MOLT-4 [5]): 86 to 95% | growth at 0.01 µM (HOP-92 [6]): 90 to 94% | growth at 0.01 µM (NCI-H23): 90 to 91% | growth at 0.01 µM (SF-268): 83 to 93% | growth at 0.01 µM (LOX IMVI [7]): 76 to 94% | growth at 0.01 µM (NCI/ADR-RES): 80 to 90% | growth at 0.01 µM (Hs-578T): 90 to 96% | growth at 0.1 µM (MOLT-4 [8]): 44 to 66% | growth at 0.1 µM (HOP-92 [9]): 63 to 78% | growth at 0.1 µM (SN12C): 31 to 69% | growth at 0.1 µM (TK-10): 99 to 103% | growth at 1 µM (SR [10]): 7 to 9% | growth at 1 µM (NCI-H322M): 26 to 33% | growth at 1 µM (HCT-15 [11]): 4 to 7% | growth at 1 µM (HT-29): 5 to 8% | growth at 1 µM (Malme-3M): 43 to 47% | growth at 10 µM (HCT-15 [12]): 3% | growth at 10 µM (SNB-19): 1% | growth at 100 µM (HCT-116): 3 to 5% | growth at 100 µM (IGROV-1): -2% | growth at 100 µM (ACHN): 7% | growth at 100 µM (MDA-MB-231 [13]): 9% | IC50 (HUVEC): 18 nM
